Experiment [1] deals with Rattus norvegicus. As to the kind of experiment: Compound was evaluated for maximum decrease in mean arterial pressure after an intragastric dose of 0.3 mg/kg in rats. The experiment is classed as functional, Artery. Summed up: (§1)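 Goldblatt 2K-1C model: Sprague-Dawley rats (150 g) under pentobarbital (50 mg/kg ip) had the left renal artery clipped with a silver wire (0.2 mm internal diameter). Hypertension developed over 4–7 weeks, then the right carotid was cannulated under pentobarbital and saline infused at 5 µL/min. Dosing by gastric gavage in 0.5% methyl cellulose, 5 mL/kg. MAP recorded for 24 h; maximum fall reported, mean ± SE, 6–12 rats/group.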

The target of experiment [2] is T1, Angiotensin II receptor (AT-1) type-1 (Rattus norvegicus, UniProt P29089+P25095).
T1 sequence (P29089 whole entry): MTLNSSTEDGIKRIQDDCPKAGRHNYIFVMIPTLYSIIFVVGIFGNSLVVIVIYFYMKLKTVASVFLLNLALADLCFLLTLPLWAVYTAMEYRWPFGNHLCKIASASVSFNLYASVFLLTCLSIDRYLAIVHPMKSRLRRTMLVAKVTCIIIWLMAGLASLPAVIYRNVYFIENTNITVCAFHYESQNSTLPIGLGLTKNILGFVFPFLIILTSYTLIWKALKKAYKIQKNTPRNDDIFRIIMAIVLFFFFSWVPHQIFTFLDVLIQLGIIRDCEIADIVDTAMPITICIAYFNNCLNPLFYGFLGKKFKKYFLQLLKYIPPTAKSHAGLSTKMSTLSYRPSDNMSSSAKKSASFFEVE
T1 sequence (P25095 whole entry): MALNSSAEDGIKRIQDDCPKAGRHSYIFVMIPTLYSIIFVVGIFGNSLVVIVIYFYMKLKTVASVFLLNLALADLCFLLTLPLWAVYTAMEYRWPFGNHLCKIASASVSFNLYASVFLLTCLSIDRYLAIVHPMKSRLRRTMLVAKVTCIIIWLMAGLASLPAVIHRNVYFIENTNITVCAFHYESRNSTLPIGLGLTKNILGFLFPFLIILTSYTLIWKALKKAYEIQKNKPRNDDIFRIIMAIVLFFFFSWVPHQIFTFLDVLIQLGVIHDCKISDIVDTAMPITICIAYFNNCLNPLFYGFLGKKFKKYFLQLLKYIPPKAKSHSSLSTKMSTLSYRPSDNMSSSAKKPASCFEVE
Description: Compound was evaluated for the in vitro inhibition of specific binding of [125I]-A II to Angiotensin II receptor, type 1 from rat adrenal membranes. The experiment is classed as cell membranes, Membrane.

Experiment [3] has as its system Rattus norvegicus. As to the kind of experiment: Compound was evaluated for maximum decrease in mean arterial pressure after an intragastric dose of 10.0 mg/kg in rats. The experiment is classed as functional, Artery. In outline:
as §1

For experiment [4], the system named is Rattus norvegicus. As to the kind of experiment: Compound was evaluated for maximum decrease in mean arterial pressure after an intravenous dose of 3.0 mg/kg in rats. The experiment is classed as functional, Artery. In outline:
(§2)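 Renal hypertension produced in 150 g Sprague-Dawley rats by clipping the left renal artery (silver wire, 0.2 mm ID), used after 4–7 weeks. Right carotid cannulated under pentobarbital (50 mg/kg ip) with saline infusion at 5 µL/min. Intravenous dosing, then MAP and heart rate monitored over 24 h. Maximum MAP decrease reported as mean ± SE versus vehicle-treated rats.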

Experiment [5] has as its system Rattus norvegicus. Description: Compound was evaluated for maximum decrease in mean arterial pressure after an intragastric dose of 1.0 mg/kg in rats. The experiment is classed as functional, Artery. In outline:
as §1

Experiment [6] deals with Rattus norvegicus. As to the kind of experiment: Compound was evaluated for maximum decrease in mean arterial pressure after an intravenous dose of 1.0 mg/kg in rats. The experiment is classed as functional, Artery. In outline:
as §2

For experiment [7], the system named is Rattus norvegicus. Description: Compound was evaluated for maximum decrease in mean arterial pressure after an intragastric dose of 3.0 mg/kg in rats. The experiment is classed as functional, Artery. In outline: as §1
Experiment [8] relates to Rattus norvegicus. Description: Compound was evaluated for maximum decrease in mean arterial pressure after an intragastric dose of 0.1 mg/kg in rats. The experiment is classed as functional, Artery. Summed up:
as §1

For experiment [9], the system named is Rattus norvegicus. As to the kind of experiment: Compound was evaluated for maximum decrease in mean arterial pressure after an intravenous dose of 0.1 mg/kg in rats. The experiment is classed as functional, Artery. In outline: as §2
Experiment [10] has as its system Rattus norvegicus. Description: Compound was evaluated for maximum decrease in mean arterial pressure after an intragastric dose of 30.0 mg/kg in rats. The experiment is classed as functional, Artery. Summed up: as §1
The subject of experiment [11] is Rattus norvegicus. As to the kind of experiment: Compound was evaluated for maximum decrease in mean arterial pressure after an intravenous dose of 0.10 mg/kg in rats. The experiment is classed as functional, Artery. The settings on record: dose 0.1 mg/kg. Summed up:
as §2

Experiment [12] relates to Rattus norvegicus. As to the kind of experiment: Compound was evaluated for maximum decrease in mean arterial pressure after an intravenous dose of 0.03 mg/kg in rats. The experiment is classed as functional, Artery. In outline: as §2
The subject of experiment [13] is Rattus norvegicus. Description: Compound was evaluated for maximum decrease in mean arterial pressure after an intravenous dose of 10.0 mg/kg in rats. The experiment is classed as functional, Artery. In outline:
as §2

Experiment [14] addresses Angiotensin II receptor (AT-1) type-1 (Rattus norvegicus) (UniProt P29089+P25095). As to the kind of experiment: Compound was evaluated for the in vitro inhibition of specific binding of [125I]-A II to Angiotensin II receptor, type 1 in rat liver membrane at 100 nM.

The IC50 is the midpoint of a concentration-inhibition curve. Read a high IC50 as lower potency. For the compound `Cc1nc(C)c2c(n1)N(Cc1ccc(-c3ccccc3-c3nnn[nH]3)cc1)C(=O)CC2` [TASOSARTAN], the MAP came to 45 mmHg in [1]; 81 mmHg in experiment [3]; 54 mmHg in [4]; 71 mmHg in experiment [5]; 53 mmHg in [6]; 76 mmHg in [7]. Besides, the MAP turned out to be 6 mmHg in [8], 37 mmHg in [9] and 80 mmHg in experiment [10]. The same compound showed an IC50 in [2] of 1.2 nM.
In turn, `Cc1nc(C)c2ccc(=O)n(Cc3ccc(-c4ccccc4-c4nn[nH]n4)cc3)c2n1` returned an IC50 in [2] of 6.5 nM.
Still for that read-out and setting: next, `Cc1nc(CO)nc2c1c(O)cc(=O)n2Cc1ccc(-c2ccccc2-c2nn[nH]n2)cc1`: 0.41 nM.
Turning to `Cc1nc(C)c2c(O)cc(=O)n(Cc3ccc(-c4ccccc4-c4nn[nH]n4)cc3)c2n1` [ENOLTASOSARTAN], the MAP in [11] was 67 mmHg; in experiment [3], 66 mmHg; in experiment [12], 34 mmHg; in experiment [7] it was 39 mmHg. Moreover, the IC50 in [2] was 0.17 nM.
`Cc1nc(C)c2c(n1)N(Cc1ccc(-c3ccccc3-c3nn[nH]n3)cc1)C(=O)CC2O` (centres undefined): the MAP in [3] came out at 71 mmHg; in [4] it was 47 mmHg; in experiment [5], 55 mmHg; in experiment [6], 51 mmHg; in experiment [7], 54 mmHg; in experiment [13], 41 mmHg.
The inhibition is the share of the control response that was lost under treatment. Read a low inhibition as little suppression. As to `Cc1nc(C)c2c(n1)N(Cc1ccc(-c3ccccc3-c3nnn(C4OC(C(=O)O)C(O)C(O)C4O)n3)cc1)C(=O)CC2` (centres undefined), the inhibition in experiment [14] worked out at 3.5%.

(Values after ChEMBL document CHEMBL1131153, “Metabolites of the angiotensin II antagonist tasosartan: the importance of a second acidic group” (J Med Chem, 1998).)
